Paper PMC9066187 (RSC Advances, 2019)
Like-named read-outs stand apart in the source and are kept apart here.

How the values were obtained:
HCT-116 cells [1] = conditions: 72 h; for viability drop compared to control cells: 100 μM
[2] = system: LS-174T colorectal cancer cells; experiment: cells; conditions: Homo sapiens, LS174T, 72 h, read-out: viability drop compared to control cells
HCT-116 cells [3] = experiment: cells; conditions: Homo sapiens, HCT-116, 72 h; for IC50: 72 h; for viability at 10 µM: read-out: viability drop compared to control cells
HT-29 cells [4] = experiment: cells; conditions: Homo sapiens, HT-29, 72 h; for viability at 10 µM: read-out: viability drop compared to control cells
HT-29 cells [5] = conditions: 72 h; for viability drop compared to control cells: 100 μM
purified Src kinase = purified Src kinase (Homo sapiens, UniProt P12931); experiment: biochemical; conditions: for inhibition at 10 µM: read-out: Src kinase inhibition
Sequence of purified Src kinase (P12931 whole entry, looked up): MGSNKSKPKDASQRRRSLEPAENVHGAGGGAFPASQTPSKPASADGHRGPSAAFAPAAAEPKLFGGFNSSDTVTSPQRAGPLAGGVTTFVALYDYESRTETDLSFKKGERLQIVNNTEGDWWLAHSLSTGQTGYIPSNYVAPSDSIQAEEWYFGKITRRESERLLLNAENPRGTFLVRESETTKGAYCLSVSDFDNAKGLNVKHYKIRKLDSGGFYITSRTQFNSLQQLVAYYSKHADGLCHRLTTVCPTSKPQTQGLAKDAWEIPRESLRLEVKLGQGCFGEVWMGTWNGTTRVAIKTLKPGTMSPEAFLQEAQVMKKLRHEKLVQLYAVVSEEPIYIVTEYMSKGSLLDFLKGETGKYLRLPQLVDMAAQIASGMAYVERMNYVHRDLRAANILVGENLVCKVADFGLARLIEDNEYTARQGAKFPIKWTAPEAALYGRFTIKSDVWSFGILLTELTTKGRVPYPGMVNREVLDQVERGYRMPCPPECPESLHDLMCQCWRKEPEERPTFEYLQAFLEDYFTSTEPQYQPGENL

[6] = system: mixture of tyrosine kinases extracted from HT-29 cell line; type: biochemical, human; conditions: 10 μM
[7] = system: LS-174T colorectal cancer cells; conditions: 100 μM; 72 h
HT-29 cells [8] = experiment: Cell cycle distribution by DNA cytometry, HT-29; type: cell-based, human; conditions: 10 μM, 48 h; for cells in S-phase: control 27.3 ± 0.6%; for cell population in G0/G1-phase: control 53.4 ± 2.7%; for cell population in G2/M-phase: control 19.3 ± 1.6%
HCT-116 cells [9] = experiment: Cell cycle distribution by DNA cytometry, HCT-116; type: cell-based, human; conditions: 10 μM, 48 h
HCT-116 cells [10] = experiment: Cyto-ID autophagy assessment, HCT-116; type: cell-based, human; conditions: 10 μM, 48 h
HCT-116 cells [11] = experiment: Annexin V-FITC/PI apoptosis/necrosis assessment, HCT-116; type: cell-based, human; conditions: 10 μM, 48 h, versus control
Procedure, shortened: (§1)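 Human colorectal cancer cells were exposed to 10 μM test compound for 48 h, then stained with annexin V-FITC/PI and analysed by flow cytometry to separate apoptotic from necrotic cells. Each population is expressed as a percentage of total events and compared with untreated control. Values are mean ± SD, n = 3.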

HT-29 cells [12] = experiment: Annexin V-FITC/PI apoptosis/necrosis assessment, HT-29; type: cell-based, human; conditions: 10 μM, 48 h, versus control
Procedure, shortened: as §1

HT-29 cells [13] = experiment: Cyto-ID autophagy assessment, HT-29; type: cell-based, human; conditions: for inhibition at 10 µM: Homo sapiens, HT-29, 48 h, read-out: inhibition of autophagy

Structure (SMILES): Cc1cc(O)cc(-c2nc(Nc3cc(C(F)(F)F)cc(C(F)(F)F)c3)ncc2-c2ccnc(-c3ccc(N(C)C)cc3)c2)c1 [Compound 10g]
- R (resistance fraction) (HCT-116 cells [1]): 41.6 ± 3.2%
- viability at 100 µM [2]: > 50%
- IC50 (HCT-116 cells [3]): 9.4 ± 0.9 µM
- viability at 10 µM (HCT-116 cells [3]): 30 to 45%
- IC50 (HT-29 cells [4]): 24.2 ± 2.1 µM
- R (resistance fraction) (HT-29 cells [5]): 12.9 ± 3.9%
- EC50 (purified Src kinase): 3.7 ± 0.7 µM
- inhibition at 10 µM (purified Src kinase): 51.3 ± 9.8%
- multi-kinase inhibitory effect [6]: 39 ± 0.4%

Structure (SMILES): CC(=O)c1cccc(-c2cc(-c3cnc(Nc4cc(C(F)(F)F)cc(C(F)(F)F)c4)nc3-c3cc(C)cc(O)c3)ccn2)c1 [Compound 10c]
- viability at 10 µM [2]: > 50%
- viability at 100 µM [2]: > 50%
- viability at 10 µM (HCT-116 cells [3]): 30 to 45%
- viability at 10 µM (HT-29 cells [4]): 35 to 45%

Structure (SMILES): Cc1cc(O)cc(-c2nc(Nc3cc(C(F)(F)F)cc(C(F)(F)F)c3)ncc2-c2ccnc(-c3ccc(N(c4ccccc4)c4ccccc4)cc3)c2)c1 [Compound 10h]
- viability drop compared to control cells (HCT-116 cells [1]): failed to show any considerable antiproliferative/cytotoxic effects
- viability drop compared to control cells (HT-29 cells [5]): failed to show any considerable antiproliferative/cytotoxic effects
- viability drop compared to control cells [7]: failed to show any considerable antiproliferative/cytotoxic effects

Structure (SMILES): COc1cc(C)cc(-c2nc(Nc3cc(C(F)(F)F)cc(C(F)(F)F)c3)ncc2-c2ccnc(-c3cccc(C(C)=O)c3)c2)c1 [Compound 8c]
- viability at 10 µM (HT-29 cells [4]): 35 to 45%

Structure (SMILES): COc1cc(C)cc(-c2nc(Nc3cc(C(F)(F)F)cc(C(F)(F)F)c3)ncc2-c2ccnc(-c3ccc(Oc4ccccc4)cc3)c2)c1 [Compound 8j]
- Src kinase selectivity index (purified Src kinase): 2.1
- inhibition at 10 µM (purified Src kinase): 54.9 ± 1.6%
- multi-kinase inhibitory effect [6]: 26 ± 0.5%

Structure (SMILES): COc1cc(C)cc(-c2nc(Nc3cc(C(F)(F)F)cc(C(F)(F)F)c3)ncc2-c2ccnc(-c3cccnc3)c2)c1 [Compound 8b]
- IC50 (HCT-116 cells [1]): 32.4 ± 2.8 µM
- R (resistance fraction) (HCT-116 cells [1]): 3.7 ± 0.9%
- cells in S-phase (HT-29 cells [8]): 21.0 ± 0.9%
- cell population in G0/G1-phase (HT-29 cells [8]): 58.8 ± 1.8%
- cells in S-phase (HCT-116 cells [9]; control 36.4 ± 4.1%): 22.8 ± 2.3%
- cells in G0/G1-phase (HCT-116 cells [9]; control 39.5 ± 4.6%): 50.2 ± 1.0%
- autophagic signal higher than control cells (HCT-116 cells [10]): 54%
- IC50 (HCT-116 cells [3]): > 25 µM
- viability at 10 µM (HCT-116 cells [3]): 30 to 45%
- IC50 (HT-29 cells [4]): 11.3 ± 0.5 µM
- viability at 10 µM (HT-29 cells [4]): 35 to 45%
- increase of apoptotic cell population (HCT-116 cells [11]): 3.8 folds
- increase of necrotic cell population (HCT-116 cells [11]): 2.9 folds
- increase of apoptotic cell population (HT-29 cells [12]): 2.5 folds
- inhibition at 10 µM (HT-29 cells [13]): 21%
- EC50 (purified Src kinase): 1.3 ± 0.3 µM
- Src kinase selectivity index (purified Src kinase): 2.9
- inhibition at 10 µM (purified Src kinase): 77.8 ± 1.3%
- multi-kinase inhibitory effect [6]: 26.6 ± 2.4%

Structure (SMILES): CCN(CC)CCCC(C)Nc1ccnc2cc(Cl)ccc12 (stereo not drawn) [chloroquine, reference compound]
- autophagic signal higher than control cells (HCT-116 cells [10]): 65%
- effect on autophagy in words (HT-29 cells [13]; HT-29, 10 μM, 48 h, Cyto-ID): induced autophagy

Structure (SMILES): COc1cc(C)cc(-c2nc(Nc3cc(C(F)(F)F)cc(C(F)(F)F)c3)ncc2-c2ccnc(-c3ccccc3)c2)c1 [Compound 8a]
- Src kinase selectivity index (purified Src kinase): 2.4
- inhibition at 10 µM (purified Src kinase): 54 ± 0.6%
- multi-kinase inhibitory effect [6]: 23 ± 0.4%

Structure (SMILES): COc1cc(C)cc(-c2nc(Nc3cc(C(F)(F)F)cc(C(F)(F)F)c3)ncc2-c2ccnc(-c3ccc(N(c4ccccc4)c4ccccc4)cc3)c2)c1 [Compound 8h]
- viability drop compared to control cells (HCT-116 cells [1]): failed to show any considerable antiproliferative/cytotoxic effects
- viability drop compared to control cells (HT-29 cells [5]): failed to show any considerable antiproliferative/cytotoxic effects
- viability drop compared to control cells [7]: failed to show any considerable antiproliferative/cytotoxic effects

Structure (SMILES): Cc1cc(O)cc(-c2nc(Nc3cc(C(F)(F)F)cc(C(F)(F)F)c3)ncc2-c2ccnc(-c3cccnc3)c2)c1 [Compound 10b]
- IC50 (HCT-116 cells [1]): 25.9 ± 1.3 µM
- R (resistance fraction) (HCT-116 cells [1]): <1%
- cell population in G2/M-phase (HT-29 cells [8]): 25.1 ± 0.6%
- cells in S-phase (HT-29 cells [8]): 23.0 ± 0.5%
- autophagic signal higher than control cells (HCT-116 cells [10]): 30%
- IC50 (HCT-116 cells [3]): > 25 µM
- viability at 10 µM (HCT-116 cells [3]): 30 to 45%
- IC50 (HT-29 cells [4]): 6.4 ± 0.5 µM
- viability at 10 µM (HT-29 cells [4]): > 50%
- increase of apoptotic cell population (HCT-116 cells [11]): 4.7 folds
- increase of necrotic cell population (HCT-116 cells [11]): 2.4 folds
- increase of apoptotic cell population (HT-29 cells [12]): 2.3 folds
- Src kinase inhibitory activity in words (dose-response) (purified Src kinase): completely inactive

Structure (SMILES): COc1cc(C)cc(-c2nc(Nc3cc(C(F)(F)F)cc(C(F)(F)F)c3)ncc2-c2ccnc(-c3ccc(C#N)cc3)c2)c1 [Compound 8f]
- viability at 10 µM [2]: > 50%
- viability at 100 µM [2]: > 50%
- viability at 10 µM (HCT-116 cells [3]): > 50%
- viability at 10 µM (HT-29 cells [4]): > 50%

Structure (SMILES): Cc1cc(O)cc(-c2nc(Nc3cc(C(F)(F)F)cc(C(F)(F)F)c3)ncc2-c2ccnc(-c3ccccc3)c2)c1 [Compound 10a]
- cell population in G2/M-phase (HT-29 cells [8]): 24.8 ± 0.4%
- cells in S-phase (HT-29 cells [8]): 29.8 ± 0.6%
- cell population in G0/G1-phase (HT-29 cells [8]): 45.4 ± 0.6%
- IC50 (HCT-116 cells [3]): 10.3 ± 0.6 µM
- viability at 10 µM (HCT-116 cells [3]): 30 to 45%
- IC50 (HT-29 cells [4]): 9.9 ± 0.3 µM
- viability at 10 µM (HT-29 cells [4]): > 50%
- increase of apoptotic cell population (HCT-116 cells [11]): 7.5 folds
- increase of necrotic cell population (HCT-116 cells [11]): 4.0 folds
- inhibition at 10 µM (HT-29 cells [13]): 24%
- Src kinase inhibitory activity in words (dose-response) (purified Src kinase): completely inactive
- multi-kinase inhibitory effect [6]: 24.7 ± 4.6%

Structure (SMILES): Cc1cc(O)cc(-c2nc(Nc3cc(C(F)(F)F)cc(C(F)(F)F)c3)ncc2-c2ccnc(-c3ccc(C#N)cc3)c2)c1 [Compound 10f]
- autophagic signal higher than control cells (HCT-116 cells [10]): 99%
- IC50 (HCT-116 cells [3]): 9.2 ± 0.8 µM
- viability at 10 µM (HCT-116 cells [3]): 30 to 45%
- IC50 (HT-29 cells [4]): 7.2 ± 1.1 µM
- increase of apoptotic cell population (HCT-116 cells [11]): 15.2 folds
- increase of necrotic cell population (HCT-116 cells [11]): 3.7 folds
- increase of apoptotic cell population (HT-29 cells [12]): 1.7 folds
- Src kinase inhibitory activity in words (dose-response) (purified Src kinase): completely inactive
- multi-kinase inhibitory effect [6]: 23.9 ± 7.4%

Structure (SMILES): Cc1cc(O)cc(-c2nc(Nc3cc(C(F)(F)F)cc(C(F)(F)F)c3)ncc2-c2ccnc(-c3ccc(Oc4ccccc4)cc3)c2)c1 [Compound 10j]
- viability at 10 µM [2]: > 50%
- viability at 100 µM [2]: > 50%
- viability at 10 µM (HCT-116 cells [3]): 30 to 45%
- viability at 10 µM (HT-29 cells [4]): 35 to 45%
- multi-kinase inhibitory effect [6]: 30.2 ± 0.4%

Structure (SMILES): COc1cc(C)cc(-c2nc(Nc3cc(C(F)(F)F)cc(C(F)(F)F)c3)ncc2-c2ccnc(Cl)c2)c1 [Compound 7]
- viability at 100 µM [2]: > 50%
- IC50 (HT-29 cells [4]): 9.4 ± 0.5 µM
- viability at 10 µM (HT-29 cells [4]): > 50%
- increase of necrotic cell population (HCT-116 cells [11]): 3.4 folds
- Src kinase inhibitory activity in words (dose-response) (purified Src kinase): moderate inhibitory activity
- inhibition at 10 µM (purified Src kinase): 42.3 ± 10.3%
- multi-kinase inhibitory effect [6]: 37.4 ± 3.7%

Structure (SMILES): COc1cc(C)cc(-c2nc(Nc3cc(C(F)(F)F)cc(C(F)(F)F)c3)ncc2-c2ccnc(-c3ccc(N(C)C)cc3)c2)c1 [Compound 8g]
- viability at 100 µM [2]: > 50%
- viability at 10 µM (HCT-116 cells [3]): 30 to 45%
- viability at 10 µM (HT-29 cells [4]): > 50%
- inhibition at 10 µM (purified Src kinase): 28.5 ± 1.2%
- multi-kinase inhibitory effect [6]: 33.1 ± 0.4%

Structure (SMILES): CC(=O)c1ccc(-c2cc(-c3cnc(Nc4cc(C(F)(F)F)cc(C(F)(F)F)c4)nc3-c3cc(C)cc(O)c3)ccn2)cc1 [Compound 10d]
- viability at 10 µM [2]: > 50%
- viability at 100 µM [2]: > 50%
- viability at 10 µM (HT-29 cells [4]): 35 to 45%
